Reference: ChEMBL document CHEMBL4043220, “Rational design of conformationally constrained oxazolidinone-fused 1,2,3,4-tetrahydroisoquinoline derivatives as potential PDE4 inhibitors” (Bioorg Med Chem, 2017)

What was measured:
[1] = target: T1, 3',5'-cyclic-AMP phosphodiesterase 4B (Homo sapiens, UniProt Q07343); test: Inhibition of PDE4B isolated from human U937 cells using [3H]-cAMP incubated for 30 mins
PBMC [2] = test: Inhibition of LPS-induced TNFalpha production in human PBMC pre-incubated for 30 mins before LPS stimulation for 18 hrs by TR-FRET assay; type: functional, cell-based
Summary of the method: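 PBMCs isolated from buffy coats (blood diluted 1:1 saline) and suspended at 5 × 10⁵ cells/mL in RPMI 1640 with 0.5% human serum albumin, pen/strep, 2 mM L-glutamine. 30 min compound pre-incubation, then 18 h LPS stimulation; supernatant TNF-α by TR-FRET (665 nm signal, 620 nm control); IC50 in μM.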

[3] = target: 3',5'-cyclic-AMP phosphodiesterase 4D (Homo sapiens, UniProt Q08499); test: Inhibition of PDE4D isolated from human U937 cells using [3H]-cAMP incubated for 30 mins
Mus musculus = test: Inhibition of LPS-induced TNFalpha production in Swiss Albino mouse model of sepsis at 10 mg/kg, po pre-treated 30 mins before LPS challenge and measured 90 mins post LPS injection by ELISA method relative to untreated control; type: functional
Summary of the method: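 Female Swiss albino mice, weight-matched groups (n = 6), fasted 20 h with water; test compound given orally at 10 mg/kg as suspension in 0.5% Tween 80 / 0.25% sodium CMC, controls vehicle only. 30 min later 500 μg E. coli LPS (B4) i.p. in phosphate buffer; retro-orbital bleed at 90 min, serum TNF-α by mouse ELISA.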

Rattus norvegicus = test: Inhibition of LPS-induced neutropenia in Sprague-Dawley rat model of asthma assessed as reduction in neutrophils in BAL fluid at 10 mg/kg, po pre-treated 30 mins before LPS challenge and measured 6 hrs after LPS injection relative to untreated control; type: functional; conditions: in the assay text read “neutrophilia” for “neutropenia”
Summary of the method: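 Male Sprague Dawley rats acclimatized one week, randomized by weight (n = 6). Compound at 10 mg/kg po in 0.25% carboxymethyl cellulose vehicle given 30 min before 40 min exposure to 100 μg/mL E. coli LPS (B4). BAL at 6 h after exposure; total cell count and differential count versus control.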

[4] = target: T1, 3',5'-cyclic-AMP phosphodiesterase 4B; test: Inhibition of human PDE4B at 100 uM
PDE9A = PDE9A (Homo sapiens, UniProt O76083); test: Inhibition of human PDE9A at 100 uM
PDE8A = PDE8A (Homo sapiens, UniProt O60658); test: Inhibition of human PDE8A at 100 uM
PDE10A = PDE10A (Homo sapiens, UniProt Q9Y233); test: Inhibition of human PDE10A at 100 uM
PBMC [5] = test: Potency index, ratio of IC50 for rolipram to IC50 for test compound for inhibition of LPS-induced TNFalpha production in human PBMC pre-incubated for 30 mins before LPS stimulation for 18 hrs by TR-FRET assay; type: functional
PDE7A = PDE7A (Homo sapiens, UniProt Q13946); test: Inhibition of human PDE7A at 100 uM
PDE1A = PDE1A (Homo sapiens, UniProt P54750); test: Inhibition of human PDE1A at 100 uM
PDE5A = PDE5A (Homo sapiens, UniProt O76074); test: Inhibition of human PDE5A at 100 uM
PDE2A = PDE2A (Homo sapiens, UniProt O00408); test: Inhibition of human PDE2A at 100 uM
PDE6C = PDE6C (Homo sapiens, UniProt P51160); test: Inhibition of human PDE6C at 100 uM
PDE11A = PDE11A (Homo sapiens, UniProt Q9HCR9); test: Inhibition of human PDE11A at 100 uM
PDE3B = PDE3B (Homo sapiens, UniProt Q13370); test: Inhibition of human PDE3B at 100 uM
Sequence of PDE3B (Q13370 whole entry): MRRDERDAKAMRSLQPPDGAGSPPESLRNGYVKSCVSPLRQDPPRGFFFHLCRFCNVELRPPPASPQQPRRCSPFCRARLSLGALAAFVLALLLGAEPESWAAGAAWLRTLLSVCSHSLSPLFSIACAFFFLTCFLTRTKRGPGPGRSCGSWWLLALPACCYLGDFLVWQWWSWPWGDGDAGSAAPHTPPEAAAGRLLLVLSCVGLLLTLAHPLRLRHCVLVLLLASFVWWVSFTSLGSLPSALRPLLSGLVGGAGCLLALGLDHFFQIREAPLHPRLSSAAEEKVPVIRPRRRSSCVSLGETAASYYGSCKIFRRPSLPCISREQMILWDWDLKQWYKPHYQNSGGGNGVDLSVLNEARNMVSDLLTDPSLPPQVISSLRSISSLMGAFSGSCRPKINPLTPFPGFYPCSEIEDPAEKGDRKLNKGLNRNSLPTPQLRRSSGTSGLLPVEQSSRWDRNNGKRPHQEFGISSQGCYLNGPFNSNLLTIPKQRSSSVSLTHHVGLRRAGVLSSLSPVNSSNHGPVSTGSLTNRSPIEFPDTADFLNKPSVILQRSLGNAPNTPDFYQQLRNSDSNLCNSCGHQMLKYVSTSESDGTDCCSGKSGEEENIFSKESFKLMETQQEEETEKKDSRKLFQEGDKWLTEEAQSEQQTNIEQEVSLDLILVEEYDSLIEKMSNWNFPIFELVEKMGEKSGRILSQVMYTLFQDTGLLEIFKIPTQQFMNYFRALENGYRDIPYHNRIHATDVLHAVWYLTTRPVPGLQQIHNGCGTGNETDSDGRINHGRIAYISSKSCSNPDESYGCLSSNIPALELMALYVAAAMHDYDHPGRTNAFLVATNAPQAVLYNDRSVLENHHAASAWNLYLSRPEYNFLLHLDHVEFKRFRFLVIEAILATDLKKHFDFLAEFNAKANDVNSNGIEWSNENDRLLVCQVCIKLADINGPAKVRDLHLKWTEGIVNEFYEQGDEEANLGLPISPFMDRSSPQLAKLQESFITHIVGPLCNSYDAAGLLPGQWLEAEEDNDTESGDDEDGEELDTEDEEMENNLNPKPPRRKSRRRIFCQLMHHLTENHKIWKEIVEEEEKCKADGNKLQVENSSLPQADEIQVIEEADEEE

Sequence of 3',5'-cyclic-AMP phosphodiesterase 4D (Q08499 whole entry): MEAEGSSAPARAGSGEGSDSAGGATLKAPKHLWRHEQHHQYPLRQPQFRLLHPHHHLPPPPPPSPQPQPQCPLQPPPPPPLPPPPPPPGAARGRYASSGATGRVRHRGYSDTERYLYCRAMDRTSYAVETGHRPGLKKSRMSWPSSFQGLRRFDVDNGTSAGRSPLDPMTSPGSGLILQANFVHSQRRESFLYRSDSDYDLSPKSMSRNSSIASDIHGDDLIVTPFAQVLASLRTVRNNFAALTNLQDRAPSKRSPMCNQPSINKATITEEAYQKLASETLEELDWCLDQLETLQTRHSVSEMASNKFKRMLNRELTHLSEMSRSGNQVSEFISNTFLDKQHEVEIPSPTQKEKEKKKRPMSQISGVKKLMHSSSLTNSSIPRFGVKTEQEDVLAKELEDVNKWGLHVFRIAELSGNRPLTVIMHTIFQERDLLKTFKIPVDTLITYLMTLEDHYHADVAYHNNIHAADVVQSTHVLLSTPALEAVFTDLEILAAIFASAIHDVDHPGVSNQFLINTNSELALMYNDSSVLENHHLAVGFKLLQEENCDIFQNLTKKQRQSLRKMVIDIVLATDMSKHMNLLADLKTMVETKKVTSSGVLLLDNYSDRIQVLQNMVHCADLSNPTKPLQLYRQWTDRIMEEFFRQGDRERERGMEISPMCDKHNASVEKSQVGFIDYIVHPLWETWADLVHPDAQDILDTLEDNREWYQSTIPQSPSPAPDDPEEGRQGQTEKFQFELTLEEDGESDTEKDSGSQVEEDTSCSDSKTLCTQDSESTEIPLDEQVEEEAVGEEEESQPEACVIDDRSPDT
T1 sequence (Q07343 whole entry): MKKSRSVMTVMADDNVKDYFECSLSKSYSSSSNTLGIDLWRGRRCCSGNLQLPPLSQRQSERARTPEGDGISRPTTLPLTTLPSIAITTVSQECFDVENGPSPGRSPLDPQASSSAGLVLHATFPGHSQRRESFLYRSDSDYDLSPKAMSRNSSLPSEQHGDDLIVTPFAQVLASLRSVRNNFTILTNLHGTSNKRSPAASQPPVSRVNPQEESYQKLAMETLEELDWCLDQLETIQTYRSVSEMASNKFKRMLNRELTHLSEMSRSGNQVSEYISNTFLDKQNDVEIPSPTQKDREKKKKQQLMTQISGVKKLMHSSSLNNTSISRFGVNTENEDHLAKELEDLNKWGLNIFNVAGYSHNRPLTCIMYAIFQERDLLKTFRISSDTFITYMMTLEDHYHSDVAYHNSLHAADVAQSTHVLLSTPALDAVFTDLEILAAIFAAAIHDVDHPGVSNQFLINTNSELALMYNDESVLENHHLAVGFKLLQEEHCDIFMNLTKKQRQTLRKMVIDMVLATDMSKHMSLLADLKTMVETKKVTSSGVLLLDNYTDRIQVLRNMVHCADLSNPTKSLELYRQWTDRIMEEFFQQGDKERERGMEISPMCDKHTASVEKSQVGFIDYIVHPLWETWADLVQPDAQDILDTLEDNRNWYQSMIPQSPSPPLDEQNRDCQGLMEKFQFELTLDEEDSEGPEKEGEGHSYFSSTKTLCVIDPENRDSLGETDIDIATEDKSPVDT
Sequence of PDE10A (Q9Y233 whole entry): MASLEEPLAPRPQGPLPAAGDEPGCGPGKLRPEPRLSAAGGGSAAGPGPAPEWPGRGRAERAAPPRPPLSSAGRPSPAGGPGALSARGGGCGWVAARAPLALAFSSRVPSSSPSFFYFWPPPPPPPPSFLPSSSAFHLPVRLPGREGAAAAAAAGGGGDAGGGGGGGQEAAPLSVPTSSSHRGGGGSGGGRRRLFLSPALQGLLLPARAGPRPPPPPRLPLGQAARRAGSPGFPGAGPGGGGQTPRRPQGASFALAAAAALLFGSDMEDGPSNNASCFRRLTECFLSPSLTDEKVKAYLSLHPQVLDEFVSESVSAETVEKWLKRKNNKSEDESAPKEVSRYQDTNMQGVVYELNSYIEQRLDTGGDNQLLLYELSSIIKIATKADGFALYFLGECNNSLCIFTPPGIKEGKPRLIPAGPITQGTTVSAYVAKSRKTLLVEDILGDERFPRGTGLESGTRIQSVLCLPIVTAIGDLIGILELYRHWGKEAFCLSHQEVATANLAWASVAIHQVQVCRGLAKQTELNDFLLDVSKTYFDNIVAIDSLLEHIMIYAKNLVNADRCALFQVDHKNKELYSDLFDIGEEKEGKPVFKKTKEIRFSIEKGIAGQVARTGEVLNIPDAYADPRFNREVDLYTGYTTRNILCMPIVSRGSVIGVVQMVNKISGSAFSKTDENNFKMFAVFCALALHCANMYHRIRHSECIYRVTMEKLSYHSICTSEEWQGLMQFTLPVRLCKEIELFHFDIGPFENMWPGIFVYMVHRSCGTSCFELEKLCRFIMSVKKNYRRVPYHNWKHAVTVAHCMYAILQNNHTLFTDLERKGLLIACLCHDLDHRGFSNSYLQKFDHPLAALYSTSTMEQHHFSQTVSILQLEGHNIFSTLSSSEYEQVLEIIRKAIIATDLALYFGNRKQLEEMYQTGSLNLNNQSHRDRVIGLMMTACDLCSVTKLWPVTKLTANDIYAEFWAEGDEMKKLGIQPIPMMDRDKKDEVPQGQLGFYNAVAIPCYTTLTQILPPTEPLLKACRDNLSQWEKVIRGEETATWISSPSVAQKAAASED
Sequence of PDE11A (Q9HCR9 whole entry): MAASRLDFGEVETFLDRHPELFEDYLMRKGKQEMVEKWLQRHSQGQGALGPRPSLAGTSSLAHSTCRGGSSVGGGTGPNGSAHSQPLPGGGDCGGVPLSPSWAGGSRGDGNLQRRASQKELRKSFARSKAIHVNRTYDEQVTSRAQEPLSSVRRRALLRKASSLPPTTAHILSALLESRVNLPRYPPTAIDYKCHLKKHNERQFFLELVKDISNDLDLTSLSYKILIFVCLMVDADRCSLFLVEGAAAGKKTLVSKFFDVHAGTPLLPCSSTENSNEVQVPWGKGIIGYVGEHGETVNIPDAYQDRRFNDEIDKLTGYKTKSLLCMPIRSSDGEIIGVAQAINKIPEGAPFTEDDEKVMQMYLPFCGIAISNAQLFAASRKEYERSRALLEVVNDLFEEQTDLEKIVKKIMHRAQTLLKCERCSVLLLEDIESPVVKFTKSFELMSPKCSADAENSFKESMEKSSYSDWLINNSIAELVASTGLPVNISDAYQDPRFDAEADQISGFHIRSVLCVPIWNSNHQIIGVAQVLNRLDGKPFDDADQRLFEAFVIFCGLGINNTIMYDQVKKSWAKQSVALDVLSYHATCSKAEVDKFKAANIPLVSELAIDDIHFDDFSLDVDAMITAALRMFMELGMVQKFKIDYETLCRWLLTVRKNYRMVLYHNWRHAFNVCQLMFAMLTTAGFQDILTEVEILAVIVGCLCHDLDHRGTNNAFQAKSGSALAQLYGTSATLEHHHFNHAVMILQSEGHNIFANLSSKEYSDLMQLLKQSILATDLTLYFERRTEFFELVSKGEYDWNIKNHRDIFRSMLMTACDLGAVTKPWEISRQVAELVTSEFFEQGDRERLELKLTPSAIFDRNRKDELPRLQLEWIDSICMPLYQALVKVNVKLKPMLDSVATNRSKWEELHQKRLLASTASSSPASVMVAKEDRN

IC50 [1] [µM]	IC50 [3] [µM]	Structure (SMILES)	IC50 (PBMC [2]) [µM]	other results
> 100	–	COc1cc2c(cc1O)CN1C(=O)OCC1C2 (configuration not stated)	–	–
8.18	–	COc1cc2c(cc1OCc1ccccc1)CN1C(=O)OCC1C2 (configuration not stated)	–	–
1.35	12.8	COc1cc2c(cc1OC1CCCC1)C(C)N1C(=O)OCC1C2 (mixture of isomers)	2.6	–
1.95	31.6	COc1cc2c(cc1OC1CCCC1)C(c1ccccc1)N1C(=O)OCC1C2 (mixture of isomers)	6.75	inhibition in vivo at 10 mg/kg (Mus musculus): 40.4%; inhibition in vivo at 10 mg/kg (Rattus norvegicus): 28.1%
2.1	23.1	CCCCCCC1c2cc(OC3CCCC3)c(OC)cc2CC2COC(=O)N21 (mixture of isomers)	7.98	–
2.06	26.7	COc1cc2c(cc1OC1CCCC1)C(C1CCCCC1)N1C(=O)OCC1C2 (mixture of isomers)	9.05	–
6.05	–	CCCCCCOc1cc2c(cc1OC)CC1COC(=O)N1C2 (racemic)	–	–
1.3	7.15	COc1cc2c(cc1OCC1CC1)CN1C(=O)OCC1C2 (racemic)	9.58	–
0.6	5.13	COc1cc2c(cc1OC1CCCC1)CN1C(=O)OCC1C2 (racemic)	1.35	inhibition [4]: 100%; inhibition at 100 µM (PDE9A): 2%; inhibition at 100 µM (PDE8A): 12%; inhibition at 100 µM (PDE10A): 1%; Ratio IC50 (PBMC [5]): 7; inhibition at 100 µM (PDE7A): 5%; inhibition at 100 µM (PDE1A): 12%; inhibition at 100 µM (PDE5A): 14%; inhibition in vivo at 10 mg/kg (Mus musculus): 48.2%; inhibition at 100 µM (PDE2A): 3%; inhibition at 100 µM (PDE6C): 8%; inhibition at 100 µM (PDE11A): 3%; inhibition in vivo at 10 mg/kg (Rattus norvegicus): 42.3%; inhibition at 100 µM (PDE3B): 5%
4.1	23.3	CCCCCOc1cc2c(cc1OC)CC1COC(=O)N1C2 (racemic)	–	–
52.1	–	COc1cc2c(cc1OC)CN1C(=O)OCC1C2 (racemic)	–	–
2.62	13.9	COc1cc2c(cc1OC1CCCCC1)CN1C(=O)OCC1C2 (racemic)	8.4	–
22.4	–	CCCOc1cc2c(cc1OC)CC1COC(=O)N1C2 (racemic)	–	–
–	–	COc1ccc(C2CNC(=O)C2)cc1OC1CCCC1 (configuration not stated) [ROLIPRAM]	10.8	inhibition in vivo at 10 mg/kg (Mus musculus): 41%; inhibition in vivo at 10 mg/kg (Rattus norvegicus): 32.3%
